Usually IC50 stands for the point on the concentration scale where inhibition reaches its midpoint. A word on the inhibition: it is the drop in the measured response relative to a control, in per cent. Low readings indicate little suppression, high ones strong suppression. The term Inhibition denotes the relative decrease from the control value, in per cent. A high value points to strong suppression.

Seven compounds from ChEMBL document CHEMBL1159063, “Apoptotic activities in closely related styryllactone stereoisomers toward human tumor cell lines: Investigation of synergism of styryllactone-induced apoptosis with TRAIL” (Bioorg Med Chem, 2010) can be followed below.

In data set [1] the test system is MCF7. Description: Antiproliferative activity against human MCF7 cells after 48 hrs by SRB assay. It counts as functional, cell-based. Summed up:
(§1)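 Cells grown in RPMI with 10% fetal calf serum at 37 °C, 5% CO2, replated 24 h before use, >90% trypan blue viability. DMSO stocks (1 mg/ml) diluted in medium; 48 h exposure at 37 °C, triplicate wells, concentrations up to 250 µM. Fixed with cold TCA, SRB stained, dye solubilized in 10 mM Tris pH 10.5, A570. Percent inhibition calculated versus untreated cells after subtracting cell-free blanks.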

The test system of data set [2] is CCRF-CEM. Description: Antiproliferative activity against human CEM cells at 250 uM after 48 hrs by SRB assay. The class given is functional. Summed up:
as §1

Data set [3] in a line: Cytotoxicity against human MCF12A cells at 250 uM after 48 hrs by SRB assay. It counts as cell-based, MCF-12A. Conditions: read-out: INH; call rule not given here. The essentials:
as §1
Background: The SRB assay estimates cell density from bound dye.

Data set [4] relates to MCF7. Description: Antiproliferative activity against human MCF7 cells at 250 uM after 48 hrs by SRB assay. The class given is functional, cell-based. Conditions: for inhibition at 250 µM: Homo sapiens, MCF7, 48 h. Summed up: as §1
Data set [5] relates to CCRF-CEM. Description: Antiproliferative activity against human CEM cells after 48 hrs by SRB assay. The class given is functional, cell-based. Summed up:
as §1

A short description of data set [6]: Cytotoxicity against human MCF12A cells after 48 hrs by SRB assay. The class given is cell-based, MCF-12A. Summed up: as §1
Data set [7] has as its system CCRF-CEM. The data set is described as follows: Cytotoxicity against human CEM cells assessed as late apoptotic/necrotic cells at 120 uM after 24 hrs by Annexin-V-FITC and porpidium iodide staining based flow cytometry. The class given is functional. Summed up:
(§2)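 CEM cells at 10⁶/ml incubated 24 h at 37 °C with 120 µM agent from fresh DMSO stocks. Cells then washed in ice-cold PBS and taken into binding buffer (10 mM HEPES, 140 mM NaCl, 2.5 mM CaCl2). Annexin V-FITC and PI were added for 15 min in the dark at ambient temperature. Flow cytometry read 520/620 nm, gated on forward scatter to remove debris, counting 10,000 cells. Three experiments.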

Data set [8] relates to CCRF-CEM. Description: Cytotoxicity against human CEM cells assessed as early apoptotic cells at 120 uM after 24 hrs by Annexin-V-FITC and porpidium iodide staining based flow cytometry. It counts as functional. Summed up: as §2
A general note: In flow cytometry, cells or beads pass a laser one at a time.

Data set [9] concerns CCRF-CEM. Description: Cytotoxicity against human CEM cells assessed as viable cells at 120 uM after 24 hrs by Annexin-V-FITC and porpidium iodide staining based flow cytometry. Conditions: read-out: Activity. It counts as functional. Summed up:
as §2

The mark [10] stands for this setting: Homo sapiens, MCF7, 48 h, read-out: IC50.
Where [11] appears, read: Homo sapiens, CCRF-CEM, 48 h, read-out: IC50.
[12] abbreviates: Homo sapiens, MCF-12A, 48 h, read-out: IC50.

With `COC(=O)C[C@H](O)[C@@H]1O[C@@H](c2ccccc2)[C@@H](O)[C@@H]1O`, the IC50 result in data set [1] (mcf7), in data set [5] (ccrf-cem) and in [6] (mcf-12a) was “Not Active” throughout. The inhibition at 250 µM in data set [2] and in [4] was below 50% each time. For the same compound, the cytotoxicity at 48 h, 250 µM in [3] was below 50%.

Take `O=C1C[C@@H](O)[C@@H]2O[C@H](c3ccccc3)[C@@H](O)[C@@H]2O1`: the half-maximal inhibitory concentration (IC50) entry in data set [1] (mcf7), in data set [5] (ccrf-cem) and in data set [6] (mcf-12a) was “Not Active” throughout. For the same compound, the inhibition at 250 µM in [2] is below 50%. In addition, in data set [3], the cytotoxicity at 48 h, 250 µM is below 50%. The compound further displayed an Inhibition in data set [4] (mcf7) below 50%.

For the compound `COC(=O)C[C@H](O)[C@H]1O[C@@H](c2ccccc2)[C@H](O)[C@H]1O`, the IC50 entry in data set [1] (mcf7), in [5] (ccrf-cem) and in data set [6] (mcf-12a) was “Not Active” in each case. In addition, the inhibition at 250 µM in data set [2] and in [4] was below 50% each time. Moreover, in data set [3], the cytotoxicity at 48 h, 250 µM was below 50%.

On to `COC(=O)C[C@H](O)[C@@H]1O[C@@H](c2ccccc2)[C@H](O)[C@@H]1O`, for which the concentration for half-maximal inhibition (IC50) result in data set [1] (mcf7), in data set [5] (ccrf-cem) and in data set [6] (mcf-12a) was “Not Active” throughout. Besides, the inhibition at 250 µM in [2] and in [4] was below 50% each time. The cytotoxicity at 48 h, 250 µM in [3] was below 50%.

Turning to `COC(=O)C[C@@H](O)[C@@H]1O[C@H](c2ccccc2)[C@@H](O)[C@@H]1O` (mixture of isomers), the IC50 result in data set [1] (mcf7), in data set [5] (ccrf-cem) and in [6] (mcf-12a) was “Not Active” each time. Further, the inhibition at 250 µM in [2] and in [4] was below 50% throughout. Further, the cytotoxicity at 48 h, 250 µM in data set [3] was below 50%.

Regarding `O=C1C=C[C@@H]2O[C@H](c3ccccc3)[C@@H](O)[C@@H]2O1` [ALTHOLACTONE], the IC50 in data set [1] (setting [10]) came out at 124 µM; in data set [5] (setting [11]) it was 19 µM; in data set [6] (setting [12]), 120 µM. Further, the Activity in [7] worked out at 19%; in data set [8], 33%. Besides, the viability at 120 µM in data set [9] was 19%.

Take `O=C1C=C[C@H]2O[C@@H](c3ccccc3)[C@H](O)[C@H]2O1` [ENT-ALTHOLACTONE]: the concentration for half-maximal inhibition (IC50) in data set [1] (setting [10]) is 100 µM; in [5] (setting [11]), 24 µM; in data set [6] (setting [12]), 110 µM. Moreover, the Activity in data set [7] is on record as 40%; in [8], 10%. The viability at 120 µM in [9] was found to be 19%.
